The source made the active and inactive calls. The calls are words filed in the database; no cut-off is given here.
Experiments:
HeLa = assay: Antiproliferative activity against HeLa cells; format: functional, cell-based; conditions: Homo sapiens
HL-60 [1] = assay: Body weight loss of SCID mouse xenografted with HL60 cells at 30 mg/kg, iv after 5 days; format: functional
A2780 = assay: Antiproliferative activity against A2780 cells; format: functional, cell-based; conditions: Homo sapiens
MCF7 = assay: Antiproliferative activity against MCF7 cells; format: functional, cell-based; conditions: Homo sapiens
Procedure, shortened: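 IC50 taken from dose-response curves of cell proliferation; each reported value is the mean of three or more independent curves.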

HCT-116 [2] = assay: Antiproliferative activity against HCT116 cells; format: functional, cell-based; conditions: Homo sapiens
Procedure, shortened: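 HCT-116 human colon carcinoma cells; proliferation IC50 taken from dose-response curves, reported as the mean of at least three independent determinations.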

HL-60 [3] = assay: Antitumor activity against HL60 cells xenografted in SCID mouse at 7.5 to 30 mg/kg, iv after 5 days; format: functional; conditions: dose mg/kg 7.5-30
Procedure, shortened: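 SCID mice carrying HL-60 human tumor xenografts. Dosed iv twice daily for 5 days (bid × 5) at 7.5 to 30 mg/kg. Tumor growth inhibition followed over time.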

HCT-116 [4] = assay: Inhibition of histone h3 phosphorylation in HCT116 cells by Western blot analysis; format: functional, cell-based; conditions: Homo sapiens
Procedure, shortened: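 HCT-116 cells probed by Western blot for histone H3 phosphorylated at serine 10. α-Tubulin antibody used as the loading control.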

HCT-116 [5] = assay: Cell cycle arrest in HCT116 cells by accumulation at G2/M phase; format: functional, cell-based; conditions: Homo sapiens
Aurora kinase A = target: T1, Aurora kinase A (Homo sapiens, UniProt O14965); assay: Inhibition of Aurora A kinase
T1 sequence (O14965 whole entry): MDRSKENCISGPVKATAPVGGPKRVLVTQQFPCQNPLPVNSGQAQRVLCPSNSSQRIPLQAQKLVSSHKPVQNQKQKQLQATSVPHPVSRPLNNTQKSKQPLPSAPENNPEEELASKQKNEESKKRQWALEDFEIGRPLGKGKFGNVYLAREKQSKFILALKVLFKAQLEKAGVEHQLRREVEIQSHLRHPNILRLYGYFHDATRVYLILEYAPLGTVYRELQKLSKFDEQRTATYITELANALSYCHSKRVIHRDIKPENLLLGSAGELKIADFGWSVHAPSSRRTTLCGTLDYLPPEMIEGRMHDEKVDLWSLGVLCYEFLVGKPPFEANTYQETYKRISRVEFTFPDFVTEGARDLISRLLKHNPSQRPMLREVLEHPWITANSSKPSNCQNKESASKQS

Aurora kinase B = Aurora kinase B (Homo sapiens, UniProt Q96GD4); assay: Inhibition of Aurora B kinase
Procedure, shortened: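 Biochemical Aurora-B kinase inhibition; IC50 reported as the mean of at least three individual determinations.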

[6] = Aqueous solubility at pH 5.5; format: physicochemical
Procedure, shortened: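 Aqueous solubility measured on the hydrochloride salt at pH 5.5.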

Aurora kinase C = target: T2, Aurora kinase C (Homo sapiens, UniProt Q9UQB9); assay: Inhibition of Aurora C kinase
T2 sequence (Q9UQB9 whole entry): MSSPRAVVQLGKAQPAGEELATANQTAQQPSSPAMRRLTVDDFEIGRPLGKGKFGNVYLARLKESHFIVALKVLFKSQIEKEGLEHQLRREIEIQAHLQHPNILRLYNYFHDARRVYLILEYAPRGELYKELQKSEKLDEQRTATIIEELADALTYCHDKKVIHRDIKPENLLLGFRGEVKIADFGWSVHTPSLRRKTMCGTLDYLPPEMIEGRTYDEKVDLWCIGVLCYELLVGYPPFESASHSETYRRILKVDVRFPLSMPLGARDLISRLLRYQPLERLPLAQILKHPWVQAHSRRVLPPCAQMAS

[7] = Clearance in CD1 mouse at 10 mg/kg, iv; format: ADME, organism-based; parameters: dose 10 mg/kg, route intravenous; conditions: in vivo
Procedure, shortened: (§1)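 Plasma levels followed up to 6 h post-dose. Parameters estimated individually for three mice (M1–M3) and reported as mean and SD.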

[8] = Volume of distribution in CD1 mouse at 10 mg/kg, iv; format: ADME, organism-based; parameters: dose 10 mg/kg, route intravenous; conditions: in vivo, read-out: Vss; procedure, shortened: as §1
[9] = target: Serine/threonine-protein kinase NIM1 (Homo sapiens, UniProt Q8IY84); assay: Inhibition of NIM1
[10] = target: T3, Serine/threonine-protein kinase SULU (Caenorhabditis elegans, UniProt P46549); assay: Inhibition of SULU
T3 sequence (P46549 whole entry): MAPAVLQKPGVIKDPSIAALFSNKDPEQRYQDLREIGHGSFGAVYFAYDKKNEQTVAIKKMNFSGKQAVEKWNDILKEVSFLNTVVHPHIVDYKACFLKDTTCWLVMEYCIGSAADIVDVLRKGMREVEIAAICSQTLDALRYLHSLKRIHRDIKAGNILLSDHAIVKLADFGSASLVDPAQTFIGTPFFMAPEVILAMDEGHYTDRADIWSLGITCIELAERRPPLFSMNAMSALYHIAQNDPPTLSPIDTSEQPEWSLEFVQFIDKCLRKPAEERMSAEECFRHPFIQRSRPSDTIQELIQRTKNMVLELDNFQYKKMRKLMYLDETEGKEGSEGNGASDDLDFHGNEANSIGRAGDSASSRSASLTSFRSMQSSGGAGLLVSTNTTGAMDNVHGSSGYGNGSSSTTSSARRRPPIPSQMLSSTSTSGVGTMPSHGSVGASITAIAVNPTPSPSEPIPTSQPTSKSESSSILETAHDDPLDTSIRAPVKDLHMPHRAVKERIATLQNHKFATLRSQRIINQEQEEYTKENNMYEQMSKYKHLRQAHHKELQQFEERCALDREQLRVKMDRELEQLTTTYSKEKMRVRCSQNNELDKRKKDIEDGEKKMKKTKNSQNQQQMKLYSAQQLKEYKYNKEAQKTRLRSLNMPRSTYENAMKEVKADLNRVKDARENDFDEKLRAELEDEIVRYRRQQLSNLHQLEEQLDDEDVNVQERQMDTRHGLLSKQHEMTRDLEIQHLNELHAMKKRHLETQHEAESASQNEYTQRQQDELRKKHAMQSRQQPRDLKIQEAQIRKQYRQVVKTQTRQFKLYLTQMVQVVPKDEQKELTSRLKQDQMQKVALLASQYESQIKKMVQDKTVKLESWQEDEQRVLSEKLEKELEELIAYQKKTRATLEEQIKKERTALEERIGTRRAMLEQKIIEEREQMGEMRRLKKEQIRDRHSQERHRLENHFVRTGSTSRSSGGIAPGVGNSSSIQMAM

[11] = target: Vascular endothelial growth factor receptor 3 (Homo sapiens, UniProt P35916); assay: Inhibition of VEGFR3
[12] = target: T4, 3-phosphoinositide-dependent protein kinase 1 (Homo sapiens, UniProt O15530); assay: Inhibition of PDK1
T4 sequence (O15530 whole entry): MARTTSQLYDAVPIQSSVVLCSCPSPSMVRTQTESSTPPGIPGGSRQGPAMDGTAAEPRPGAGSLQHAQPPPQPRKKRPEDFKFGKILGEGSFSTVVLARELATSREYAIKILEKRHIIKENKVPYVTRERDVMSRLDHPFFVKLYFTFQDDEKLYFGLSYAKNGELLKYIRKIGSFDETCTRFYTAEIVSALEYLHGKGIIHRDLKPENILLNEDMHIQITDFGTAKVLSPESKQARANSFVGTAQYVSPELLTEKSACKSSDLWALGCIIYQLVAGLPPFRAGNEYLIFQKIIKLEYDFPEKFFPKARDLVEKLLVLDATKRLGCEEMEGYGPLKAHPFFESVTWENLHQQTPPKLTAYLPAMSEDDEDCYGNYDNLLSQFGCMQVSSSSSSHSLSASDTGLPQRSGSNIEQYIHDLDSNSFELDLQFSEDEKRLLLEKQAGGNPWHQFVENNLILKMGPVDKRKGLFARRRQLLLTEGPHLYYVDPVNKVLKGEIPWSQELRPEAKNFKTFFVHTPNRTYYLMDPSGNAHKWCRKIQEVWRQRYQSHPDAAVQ

[13] = target: T5, Inhibitor of nuclear factor kappa-B kinase subunit beta (Homo sapiens, UniProt O14920); assay: Inhibition of IKK2
T5 sequence (O14920 whole entry): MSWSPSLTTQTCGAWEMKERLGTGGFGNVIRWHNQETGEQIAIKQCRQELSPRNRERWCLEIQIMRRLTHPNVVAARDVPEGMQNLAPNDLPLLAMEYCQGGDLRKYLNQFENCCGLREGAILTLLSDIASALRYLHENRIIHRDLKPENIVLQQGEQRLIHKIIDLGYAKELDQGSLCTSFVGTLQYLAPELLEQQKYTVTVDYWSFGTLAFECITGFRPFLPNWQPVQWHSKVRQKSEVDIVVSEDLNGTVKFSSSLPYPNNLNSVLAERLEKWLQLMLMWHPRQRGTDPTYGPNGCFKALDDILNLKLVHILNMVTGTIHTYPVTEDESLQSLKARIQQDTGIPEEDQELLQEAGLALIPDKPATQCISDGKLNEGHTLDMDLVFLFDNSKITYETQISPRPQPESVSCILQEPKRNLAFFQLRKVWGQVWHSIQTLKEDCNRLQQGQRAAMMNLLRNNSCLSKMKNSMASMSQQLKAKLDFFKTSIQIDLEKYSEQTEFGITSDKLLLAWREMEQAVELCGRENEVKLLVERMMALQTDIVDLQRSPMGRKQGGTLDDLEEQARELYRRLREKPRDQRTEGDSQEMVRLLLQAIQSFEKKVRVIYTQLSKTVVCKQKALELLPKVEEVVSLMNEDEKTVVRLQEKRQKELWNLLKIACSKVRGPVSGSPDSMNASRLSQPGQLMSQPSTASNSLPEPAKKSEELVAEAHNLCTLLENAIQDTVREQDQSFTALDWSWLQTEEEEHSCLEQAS

[14] = target: T6, Tyrosine-protein kinase ZAP-70 (Homo sapiens, UniProt P43403); assay: Inhibition of ZAP70
T6 sequence (P43403 whole entry): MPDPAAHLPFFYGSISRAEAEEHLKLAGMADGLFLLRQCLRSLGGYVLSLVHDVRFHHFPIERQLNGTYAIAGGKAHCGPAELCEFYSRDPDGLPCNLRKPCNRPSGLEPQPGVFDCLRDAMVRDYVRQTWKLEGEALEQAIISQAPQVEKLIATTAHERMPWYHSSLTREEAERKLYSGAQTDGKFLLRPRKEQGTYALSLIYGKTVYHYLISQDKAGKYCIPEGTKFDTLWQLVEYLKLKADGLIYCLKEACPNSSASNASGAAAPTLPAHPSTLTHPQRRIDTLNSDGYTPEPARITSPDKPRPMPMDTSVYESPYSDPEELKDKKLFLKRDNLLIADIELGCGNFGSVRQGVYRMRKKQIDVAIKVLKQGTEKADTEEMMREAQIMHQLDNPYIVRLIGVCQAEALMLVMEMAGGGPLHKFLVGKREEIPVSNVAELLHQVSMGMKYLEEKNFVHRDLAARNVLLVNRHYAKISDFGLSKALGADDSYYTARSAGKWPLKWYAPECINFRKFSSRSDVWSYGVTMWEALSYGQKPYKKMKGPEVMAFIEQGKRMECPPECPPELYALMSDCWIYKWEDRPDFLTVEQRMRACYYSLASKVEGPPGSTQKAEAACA

[15] = AUC in CD1 mouse at 10 mg/kg, iv; format: ADME, organism-based; parameters: dose 10 mg/kg, route intravenous; conditions: plasma; procedure, shortened: as §1
[16] = Terminal half life in CD1 mouse at 10 mg/kg, iv; format: ADME, organism-based; parameters: dose 10 mg/kg, route intravenous; conditions: in vivo, read-out: beta t1/2 (converted); procedure, shortened: as §1
[17] = Cmax in CD1 mouse at 10 mg/kg, iv; format: ADME, organism-based; parameters: dose 10 mg/kg, route intravenous; conditions: in vivo; procedure, shortened: as §1

Sequence of Aurora kinase B (Q96GD4 whole entry): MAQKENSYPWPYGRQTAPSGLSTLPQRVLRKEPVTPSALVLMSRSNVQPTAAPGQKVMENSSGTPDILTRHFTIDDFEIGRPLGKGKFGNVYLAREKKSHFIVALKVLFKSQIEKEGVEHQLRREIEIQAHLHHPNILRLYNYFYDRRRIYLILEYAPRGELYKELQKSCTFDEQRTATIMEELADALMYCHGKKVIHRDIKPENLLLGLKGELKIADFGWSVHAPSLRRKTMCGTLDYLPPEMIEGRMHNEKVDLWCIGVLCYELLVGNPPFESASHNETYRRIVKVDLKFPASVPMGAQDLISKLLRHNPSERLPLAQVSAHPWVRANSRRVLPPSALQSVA
Sequence of Serine/threonine-protein kinase NIM1 (Q8IY84 whole entry): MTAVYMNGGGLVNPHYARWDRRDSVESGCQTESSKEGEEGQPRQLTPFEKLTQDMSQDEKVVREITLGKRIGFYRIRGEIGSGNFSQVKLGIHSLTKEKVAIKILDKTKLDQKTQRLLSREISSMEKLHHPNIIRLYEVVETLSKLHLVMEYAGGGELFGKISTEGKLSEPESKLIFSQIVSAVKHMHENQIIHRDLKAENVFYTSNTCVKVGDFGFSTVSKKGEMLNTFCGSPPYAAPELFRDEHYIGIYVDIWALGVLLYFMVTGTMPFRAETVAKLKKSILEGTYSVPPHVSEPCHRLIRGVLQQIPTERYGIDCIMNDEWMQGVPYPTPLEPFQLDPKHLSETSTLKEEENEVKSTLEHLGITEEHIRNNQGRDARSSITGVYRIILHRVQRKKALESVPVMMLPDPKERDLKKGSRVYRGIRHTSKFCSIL
Sequence of Vascular endothelial growth factor receptor 3 (P35916 whole entry): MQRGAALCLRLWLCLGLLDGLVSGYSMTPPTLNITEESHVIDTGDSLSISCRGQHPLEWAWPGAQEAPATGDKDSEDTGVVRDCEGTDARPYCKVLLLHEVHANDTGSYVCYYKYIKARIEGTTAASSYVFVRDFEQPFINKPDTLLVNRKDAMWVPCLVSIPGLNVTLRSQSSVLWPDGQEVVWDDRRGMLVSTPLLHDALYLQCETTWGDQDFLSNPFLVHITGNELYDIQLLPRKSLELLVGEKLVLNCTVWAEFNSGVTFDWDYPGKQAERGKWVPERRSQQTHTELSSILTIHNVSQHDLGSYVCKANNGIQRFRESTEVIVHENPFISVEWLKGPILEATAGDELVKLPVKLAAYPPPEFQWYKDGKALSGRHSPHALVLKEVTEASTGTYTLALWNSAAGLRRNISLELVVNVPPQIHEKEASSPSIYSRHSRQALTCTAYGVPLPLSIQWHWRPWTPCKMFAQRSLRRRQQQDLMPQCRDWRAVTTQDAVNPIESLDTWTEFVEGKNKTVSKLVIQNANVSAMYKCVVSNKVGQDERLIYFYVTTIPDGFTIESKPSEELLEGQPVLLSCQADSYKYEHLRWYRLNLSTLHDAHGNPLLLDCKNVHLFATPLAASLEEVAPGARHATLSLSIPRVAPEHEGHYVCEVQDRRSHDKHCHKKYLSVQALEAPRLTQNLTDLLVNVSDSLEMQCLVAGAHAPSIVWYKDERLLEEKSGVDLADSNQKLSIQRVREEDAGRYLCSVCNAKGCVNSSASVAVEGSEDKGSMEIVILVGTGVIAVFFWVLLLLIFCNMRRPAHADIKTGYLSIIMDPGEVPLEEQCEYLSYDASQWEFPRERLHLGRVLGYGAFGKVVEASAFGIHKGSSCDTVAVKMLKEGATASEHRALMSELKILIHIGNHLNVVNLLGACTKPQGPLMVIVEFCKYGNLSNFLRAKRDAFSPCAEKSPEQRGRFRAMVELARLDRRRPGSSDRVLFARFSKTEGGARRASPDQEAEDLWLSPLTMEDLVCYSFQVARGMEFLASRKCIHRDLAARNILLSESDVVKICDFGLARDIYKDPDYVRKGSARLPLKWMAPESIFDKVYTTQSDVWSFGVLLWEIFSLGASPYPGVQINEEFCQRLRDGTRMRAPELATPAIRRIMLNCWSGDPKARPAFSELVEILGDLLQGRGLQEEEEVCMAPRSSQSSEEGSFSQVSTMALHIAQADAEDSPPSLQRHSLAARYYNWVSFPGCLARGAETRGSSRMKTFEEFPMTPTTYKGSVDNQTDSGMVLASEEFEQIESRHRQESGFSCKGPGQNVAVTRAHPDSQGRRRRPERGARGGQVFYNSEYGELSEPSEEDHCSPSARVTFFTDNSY

Structure (SMILES): CO[C@@H](C(=O)N1Cc2[nH]nc(NC(=O)c3ccc(N4CCN(C)CC4)cc3)c2C1)c1ccccc1 [DANUSERTIB]
- IC50 (HeLa): 140 nM
- Activity (HL-60 [1]): 16%
- IC50 (A2780): 28 nM
- IC50 (MCF7): 80 nM
- IC50 (HCT-116 [2]): 31 nM
- TGI (HL-60 [3]): 98%
- Activity (HCT-116 [4]): Active
- EC50 (HCT-116 [5]): 80 nM

Structure (SMILES): C[C@H](C(=O)N1Cc2n[nH]c(NC(=O)c3ccc(N4CCN(C)CC4)cc3)c2C1)c1ccccc1
- IC50 (Aurora kinase A): 452 nM
- IC50 (Aurora kinase B): 1210 nM

Structure (SMILES): C[C@@H](C(=O)N1Cc2[nH]nc(NC(=O)c3ccc(N4CCN(C)CC4)cc3)c2C1)c1ccccc1
- IC50 (Aurora kinase A): 24 nM
- IC50 (HCT-116 [2]): 21 nM
- IC50 (Aurora kinase B): 99 nM
- EC50 (HCT-116 [5]): 100 nM

Structure (SMILES): CO[C@@H](C(=O)N1Cc2n[nH]c(NC(=O)c3ccc(N4CCN(C)CC4)cc3)c2C1)c1ccccc1.Cl
- solubility [6]: > 15 mg/mL

Structure (SMILES): CN1CCN(c2ccc(C(=O)Nc3n[nH]c4c3CN(C(=O)[C@H](O)c3ccccc3)C4)cc2)CC1
- IC50 (Aurora kinase A): 6 nM
- IC50 (HCT-116 [2]): 97 nM
- IC50 (Aurora kinase B): 48 nM
- EC50 (HCT-116 [5]): > 200 nM

Structure (SMILES): CN1CCN(c2ccc(C(=O)Nc3n[nH]c4c3CN(C(=O)Cc3ccccc3)C4)cc2)CC1
- IC50 (Aurora kinase A): 130 nM
- IC50 (HCT-116 [2]): 220 nM
- EC50 (HCT-116 [5]): 500 nM

Structure (SMILES): CO[C@@H](C(=O)N1Cc2n[nH]c(NC(=O)c3ccc(N4CCN(C)CC4)cc3)c2C1)c1ccccc1 [DANUSERTIB]
- IC50 (Aurora kinase C): 61 nM
- clearance [7]: 60 mL/min/kg
- Vd [8]: 3.7 L/kg
- IC50 [9]: > 10000 nM
- IC50 [10]: > 10000 nM
- IC50 [11]: 161 nM
- IC50 [12]: > 10000 nM
- IC50 [13]: > 10000 nM
- IC50 [14]: > 10000 nM
- AUC [15]: 6.5 µM·h
- half-life [16]: 1.4 h
- Cmax [17]: 9.6 µM

Structure (SMILES): CN1CCN(c2ccc(C(=O)Nc3n[nH]c4c3CN(C(=O)[C@H](F)c3ccccc3)C4)cc2)CC1
- IC50 (Aurora kinase A): 9 nM
- IC50 (HCT-116 [2]): 50 nM
- IC50 (Aurora kinase B): 300 nM
- EC50 (HCT-116 [5]): 110 nM
